system: Rattus norvegicus; assay: Antisecretory activity in rat assessed as decrease in total acid at 1.5 mg/kg, sc immediately after surgery and again 2 hrs later measured after 4 hrs of pyloric ligation; type: functional; design: scale not given: the % may be the effect or the level left; conditions: route subcutaneous
Method in brief: (§1)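 Pylorus-ligated rats under ether anesthesia via midline incision; 1.5 mg/kg sc given immediately after surgery and again 2.0 h later (total 3 mg/kg), diluted in phosphate buffer pH 7.4, 1 mL/kg. Six rats per compound plus vehicle control group. Killed 4 h after ligation; gastric volume measured, contents centrifuged 5000 rpm 10 min, supernatant titrated with 0.1 N NaOH to pH 7.0 (mequiv); % change vs control.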

In order of rising Activity:
1. CCCCCC(O)/C=C/CCCC(=O)N(C)CCCCCCC(=O)O (stereo not given)  25%
2. CCCCCC(O)/C=C/CCCC(=O)N(C)CCCCCCC(=O)OC (stereo not given)  32%
3. CCCCCC(O)/C=C/CCOC(=O)CCCCCCCC(=O)OC (stereo not given)  34%
4. CCCCC[C@H](O)/C=C/[C@@H]1[C@@H](C/C=C\CCCC(=O)O)[C@@H](O)C[C@H]1O [DINOPROST]  42%
5. CCCCC[C@H](O)/C=C/[C@H]1[C@H](O)CC(=O)[C@@H]1CCCCCCC(=O)O [ALPROSTADIL]  96%

system: Rattus norvegicus; assay: Antisecretory activity in rat assessed as decrease in volume of gastric secretion at 1.5 mg/kg, sc immediately after surgery and again 2 hrs later measured after 4 hrs of pyloric ligation; type: functional, Stomach; design: scale not given: the % may be the effect or the level left; conditions: route subcutaneous; method in brief: as §1

In order of rising Activity:
1. CCCCCC(O)/C=C/CCCC(=O)N(C)CCCCCCC(=O)OC (stereo not given)  21%
2. CCCCCC(O)/C=C/CCOC(=O)CCCCCCCC(=O)OC (stereo not given)  25%
3. CCCCCC(O)/C=C/CCCC(=O)N(C)CCCCCCC(=O)O (stereo not given)  25%
4. CCCCC[C@H](O)/C=C/[C@@H]1[C@@H](C/C=C\CCCC(=O)O)[C@@H](O)C[C@H]1O [DINOPROST]  37%
5. CCCCC[C@H](O)/C=C/[C@H]1[C@H](O)CC(=O)[C@@H]1CCCCCCC(=O)O [ALPROSTADIL]  74%

— ChEMBL document CHEMBL3244143, “Synthesis and gastric antisecretory properties of an 8-aza-and a 10-oxa-8,12-secoprostaglandin” (1978)
